The source of these data is ChEMBL document CHEMBL4396917, “Synthesis and biological evaluation of novel benzylidene-succinimide derivatives as noncytotoxic antiangiogenic inhibitors with anticolorectal cancer activity in vivo” (Eur J Med Chem, 2019).

Activity calls are given as the source filed them. The calls are words filed in the database; no cut-off is given here. Some results are limits rather than exact numbers.

The test system of series [1] is HT-29. The series can be described thus: Induction of apoptosis in human HT-29 cells assessed as late apoptotic cells at 20 uM after 24 hrs by Annexin V-FITC/propidium iodide staining based flow cytometric analysis (reference value: 13.4%). To be noted: ht-29, 24 h. In kind it is cell-based.
Series [2] deals with HUVEC. The series can be described thus: Antiangiogenic activity in HUVEC assessed as inhibition of VEGF-induced capillary like tube formation at 2.5 uM preincubated with VEGF for 20 mins followed by compound addition measured after 6 hrs by matrigel based tube formation assay relative to control. In kind it is functional. Conditions: Homo sapiens. A digest of the protocol:
(§1)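 Matrigel (100 μL) set 1 h at 37°C; 2×10⁴ HUVECs in M200 with 10% FBS added per well plus 10 ng/mL VEGF; compound added after 20 min; incubated 6 h at 37°C, then capillary-like structures photographed.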

The test system of series [3] is HUVEC. Description: Antiinvasive activity in HUVEC assessed as inhibition of VEGF-induced cell invasion at 20 uM after 6 hrs by crystal violet staining based transwell assay relative to control. Conditions: Homo sapiens. In kind it is functional. In short, it runs like this: (§2)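 Transwell: 1×10⁴ HUVECs in serum-free M200 in top chamber with vehicle or compound; bottom chamber M200 with 10% FBS; 6 h at 37°C; cells on membrane underside fixed in 4% paraformaldehyde, stained 0.1% crystal violet, imaged and counted.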

The test system of series [4] is HUVEC. Description: Antiangiogenic activity against HUVEC assessed as inhibition of cell proliferation measured […] by MTT assay. Format: functional, cell-based. To be noted: Homo sapiens.
The test system of series [5] is HUVEC. The series can be described thus: Inhibition of Akt/mTOR signalling in VEGF-induced HUVEC assessed as reduction in P70S6K phosphorylation at Thr389 residue pre-incubated for 1.5 hrs followed by VEGF stimulation and measured after 30 mins by Western blot analysis. In kind it is cell-based. Conditions: Homo sapiens. A digest of the protocol: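 HUVECs were starved overnight, pretreated 1.5 h with 1, 5, 10 or 20 μM, then stimulated with VEGF (50 ng/mL) for 30 min. Lysates were equalized by Bradford assay, about 20 μg protein was resolved on gradient SDS-PAGE and immunoblotted with phospho-specific antibodies. Detection by HRP secondary antibodies and ECL.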
Background: Immunoblotting shows a protein as a band on a membrane.

Series [6] deals with HUVEC. The series can be described thus: Induction of apoptosis in VEGF-stimulated HUVEC assessed as late apoptotic cells at 20 uM after 24 hrs by Annexin V-FITC/propidium iodide staining based flow cytometric analysis (reference value: 11.3%). Conditions: human. In kind it is cell-based. In short, it runs like this:
(§3)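 HUVECs plated at 5×10^5 per well and treated 24 h with 1, 5, 10 or 20 μM. Detached and adherent cells were pooled, washed in ice-cold PBS and resuspended in fresh medium. 1×10^5 cells were stained with annexin-V-FITC in annexin-V buffer for 20 min in the dark, then PI (50 μg/mL) was added. Read-out by flow cytometry.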
Background: Flow cytometry measures light scatter and fluorescence of single cells or particles in a stream.

For series [7], the system named is HUVEC. Description: Induction of apoptosis in VEGF-stimulated HUVEC assessed as necrotic cells at 20 uM after 24 hrs by Annexin V-FITC/propidium iodide staining based flow cytometric analysis (reference value: 12.1%). Format: cell-based. Conditions: human. In short, it runs like this:
as §3

In series [8] the test system is HT-29. Description: Induction of apoptosis in human HT-29 cells assessed as early apoptotic cells at 5 uM after 48 hrs by Annexin V-FITC/propidium iodide staining based flow cytometric analysis (reference value: 5.3%). In kind it is cell-based. Conditions: ht-29, 48 h.
Series [9] deals with HT-29. The series can be described thus: Antiangiogenic activity in human HT-29 cells assessed as decrease in secreted MMP9 activity at 1 to 20 uM after 24 hrs by gelatin zymography. Format: functional, cell-based. A digest of the protocol:
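HT29 cells treated 1, 5, 10 or 20 μM for 24 h; supernatant run non-reducing on 10% SDS-PAGE with 2% gelatin; SDS removed with 2% Triton X-100, gel incubated 48 h at 37°C in Tris pH 7.5/NaCl/CaCl2 buffer, Coomassie stained; clear MMP-2 and MMP-9 bands quantified by densitometry.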

Series [10] has as its system HT-29. Description: Induction of apoptosis in human HT-29 cells assessed as caspase-3 cleavage up to 20 uM after 24 to 72 hrs by Western blot analysis. In kind it is cell-based.
For series [11], the system named is HUVEC. The series can be described thus: Effect on total STAT3 expression in VEGF-induced HUVEC at 1 to 20 uM pre-incubated for 2 hrs followed by VEGF stimulation and measured after 15 mins by Western blot analysis. In kind it is ADME, cell-based. To be noted: human, 0.25 h. In short, it runs like this: (§4)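 HUVECs serum-starved overnight, pretreated with compound (methods: 1, 2.5, 5, 10 μM for 2 h; legend: 1, 5, 10, 20 μM for 1.5 h), then VEGF 50 ng/mL (methods: VEGF165, 15 min; legend: 30 min); lysates equalized by Bradford, ~20 μg protein resolved on gradient SDS-PAGE, immunoblotted, ECL detection.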

Series [12] deals with HUVEC. The series can be described thus: Antiinvasive activity in HUVEC assessed as inhibition of VEGF-induced cell invasion at 1 uM after 6 hrs by crystal violet staining based transwell assay relative to control. To be noted: Homo sapiens. In kind it is functional. A digest of the protocol:
as §2

The next series relates to Chorioallantoic membrane. The series can be described thus: Antiangiogenic activity in Leghorn chicken fertilized egg chorioallantoic membrane at 10 nM/egg measured after 48 hrs by CAM assay. In kind it is functional, tissue-based. Conditions: Gallus gallus. A digest of the protocol:
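Fertile Leghorn eggs incubated at 37.8°C, 40% humidity; window opened on day 7; compound, sunitinib or 0.9% NaCl mixed with DMSO applied on filter paper onto CAM; 48 h incubation, methanol fixation, photography; nascent vessels counted.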

Series [13] is described as follows: Toxicity in mouse xenografted with human HT-29 cells assessed as body weight at 20 to 60 mg/kg, po administered every other day for 3 weeks. To be noted: in vivo, 504 h. Format: organism-based. A digest of the protocol:
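HT29 cells implanted subcutaneously in the right flank of nude mice. At about 100 mm³, mice were randomized to vehicle (0.9% NaCl) or oral compound at 20, 40 and 60 mg/kg, with sunitinib at 40 mg/kg as reference. Body weight and tumor size recorded every other day.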
For orientation: In xenograft studies the graft and the host belong to different species.

In series [14] the target is Vascular endothelial growth factor receptor 2 (Homo sapiens) (UniProt P35968). Description: Inhibition of VEGFR2 in VEGF-stimulated HUVEC assessed as downregulation of FAK phosphorylation at Tyr925 residue at 1 to 10 uM pre-incubated for 2 hrs followed by VEGF stimulation and measured after 15 mins by Western blot analysis. Format: cell-based.
Vascular endothelial growth factor receptor 2 (Homo sapiens), sequence (P35968 whole entry): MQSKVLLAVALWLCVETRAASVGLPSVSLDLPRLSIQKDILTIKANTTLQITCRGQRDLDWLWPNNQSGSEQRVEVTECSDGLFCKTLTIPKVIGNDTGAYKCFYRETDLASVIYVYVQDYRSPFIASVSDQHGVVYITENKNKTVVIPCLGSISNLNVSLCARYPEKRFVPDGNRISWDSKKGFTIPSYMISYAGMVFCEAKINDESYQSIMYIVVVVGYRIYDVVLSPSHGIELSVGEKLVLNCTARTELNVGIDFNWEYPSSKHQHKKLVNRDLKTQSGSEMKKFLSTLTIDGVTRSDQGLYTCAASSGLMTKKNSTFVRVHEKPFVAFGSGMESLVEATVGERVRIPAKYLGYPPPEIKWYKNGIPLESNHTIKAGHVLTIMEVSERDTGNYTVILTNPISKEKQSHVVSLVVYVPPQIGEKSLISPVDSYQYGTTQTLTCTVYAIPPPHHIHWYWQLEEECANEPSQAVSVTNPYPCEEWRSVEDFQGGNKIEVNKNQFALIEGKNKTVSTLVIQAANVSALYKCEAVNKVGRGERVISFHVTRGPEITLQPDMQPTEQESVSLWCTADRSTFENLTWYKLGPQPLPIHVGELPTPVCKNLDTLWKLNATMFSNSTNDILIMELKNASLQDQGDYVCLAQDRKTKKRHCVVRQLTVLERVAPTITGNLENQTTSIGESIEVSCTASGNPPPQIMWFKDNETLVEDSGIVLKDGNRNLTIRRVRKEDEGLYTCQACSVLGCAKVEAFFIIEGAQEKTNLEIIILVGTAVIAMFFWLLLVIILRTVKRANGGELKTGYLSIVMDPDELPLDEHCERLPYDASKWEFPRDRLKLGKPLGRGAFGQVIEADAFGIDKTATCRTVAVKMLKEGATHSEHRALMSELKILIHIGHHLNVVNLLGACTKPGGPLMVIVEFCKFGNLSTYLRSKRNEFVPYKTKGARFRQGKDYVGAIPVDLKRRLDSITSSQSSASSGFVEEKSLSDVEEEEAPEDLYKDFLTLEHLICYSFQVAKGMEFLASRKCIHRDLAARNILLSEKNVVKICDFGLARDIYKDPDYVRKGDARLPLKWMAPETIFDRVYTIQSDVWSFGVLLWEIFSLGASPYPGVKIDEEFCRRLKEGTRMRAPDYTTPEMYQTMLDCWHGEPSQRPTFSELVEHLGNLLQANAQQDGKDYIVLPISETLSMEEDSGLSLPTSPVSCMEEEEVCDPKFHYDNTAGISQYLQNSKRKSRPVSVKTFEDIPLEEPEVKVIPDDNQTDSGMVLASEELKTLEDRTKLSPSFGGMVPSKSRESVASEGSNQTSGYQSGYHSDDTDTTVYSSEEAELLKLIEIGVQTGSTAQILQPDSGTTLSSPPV
The test system of series [15] is HT-29. The series can be described thus: Inhibition of Akt/mTOR signalling in human HT-29 cells assessed as reduction in AKT phosphorylation at Ser473 residue incubated for 24 hrs by immunoblot analysis. Format: cell-based. In short, it runs like this: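 HT29 cells were exposed to the indicated concentrations for 24 h. Cell lysates were then immunoblotted for the phosphorylated proteins.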

For series [16], the system named is HUVEC. The series can be described thus: Effect on total AKT expression in VEGF-induced HUVEC at 1 to 20 uM pre-incubated for 2 hrs followed by VEGF stimulation and measured after 15 mins by Western blot analysis. To be noted: human, 0.25 h. Format: ADME, cell-based. In short, it runs like this:
as §4

For series [17], the system named is HUVEC. The series can be described thus: Antiangiogenic activity in HUVEC assessed as inhibition of VEGF-induced capillary like tube formation at 1 uM preincubated with VEGF for 20 mins followed by compound addition measured after 6 hrs by matrigel based tube formation assay relative to control. In kind it is functional. Conditions: Homo sapiens. A digest of the protocol: as §1

For a further series, the system named is HepG2. Description: Cytotoxicity against human HepG2 cells assessed as reduction in cell growth after 72 hrs by MTT assay. In kind it is cell-based. Conditions: HepG2, 72 h.
In series [18] the test system is HT-29. Description: Induction of apoptosis in human HT-29 cells assessed as early apoptotic cells at 1 uM after 24 hrs by Annexin V-FITC/propidium iodide staining based flow cytometric analysis (reference value: 1.9%). Format: cell-based. Conditions: ht-29, 24 h.

Broadly, the inhibition is the change of the read-out against control, counted positive when it falls. As a reminder, the IC50 is the point on the concentration scale where inhibition reaches its midpoint. Take `COc1ccc(NC(=O)c2cccc(/C=C3\CC(=O)N(c4ccc(C)cc4)C3=O)c2)cc1`: the Activity with HT-29 [1] is recorded as 17.1%; in the series with HUVEC [6] it was 10.1%; in the series on HUVEC [7] it was 5.6%; in the series on HT-29 [8] it was 9.7%; with HT-29 [10], “Non-Toxic”; in the series on HUVEC [11], “Not Active”. The Activity result in series [13] is listed as “Non-Toxic”; in the series on HUVEC [16], “Not Active”; in the series on HT-29 [18] it was 1.3%. In the series with HUVEC [2], the inhibition at 2.5 µM is 73%. Moreover, the inhibition at 20 µM in the series with HUVEC [3] turned out to be 70%. In addition, the inhibition entry in the series with HUVEC [4], with HUVEC [5] and with HT-29 [15] was “Dose-dependent effect” each time. Also, the IC50 in the series on HUVEC [4] (0.5 h) is 26.6 µM; in the series on HepG2 it was over 100 µM. Besides, the inhibition result (with HT-29 [9]; in series [14]) was “Active” in each case. In addition, the inhibition at 1 µM turned out to be 20% in the series on HUVEC [12] and 30% in the series with HUVEC [17]. In the series on Chorioallantoic membrane, the outcome was Active.
